Experimental data reported in paper PMC9830076 (International Journal of Nanomedicine, 2023).
Structures can show the parent of a compound that is named as a salt.

Target: T1, MRP4 transporter (Homo sapiens, UniProt O15439)
T1 sequence (O15439 1-1325): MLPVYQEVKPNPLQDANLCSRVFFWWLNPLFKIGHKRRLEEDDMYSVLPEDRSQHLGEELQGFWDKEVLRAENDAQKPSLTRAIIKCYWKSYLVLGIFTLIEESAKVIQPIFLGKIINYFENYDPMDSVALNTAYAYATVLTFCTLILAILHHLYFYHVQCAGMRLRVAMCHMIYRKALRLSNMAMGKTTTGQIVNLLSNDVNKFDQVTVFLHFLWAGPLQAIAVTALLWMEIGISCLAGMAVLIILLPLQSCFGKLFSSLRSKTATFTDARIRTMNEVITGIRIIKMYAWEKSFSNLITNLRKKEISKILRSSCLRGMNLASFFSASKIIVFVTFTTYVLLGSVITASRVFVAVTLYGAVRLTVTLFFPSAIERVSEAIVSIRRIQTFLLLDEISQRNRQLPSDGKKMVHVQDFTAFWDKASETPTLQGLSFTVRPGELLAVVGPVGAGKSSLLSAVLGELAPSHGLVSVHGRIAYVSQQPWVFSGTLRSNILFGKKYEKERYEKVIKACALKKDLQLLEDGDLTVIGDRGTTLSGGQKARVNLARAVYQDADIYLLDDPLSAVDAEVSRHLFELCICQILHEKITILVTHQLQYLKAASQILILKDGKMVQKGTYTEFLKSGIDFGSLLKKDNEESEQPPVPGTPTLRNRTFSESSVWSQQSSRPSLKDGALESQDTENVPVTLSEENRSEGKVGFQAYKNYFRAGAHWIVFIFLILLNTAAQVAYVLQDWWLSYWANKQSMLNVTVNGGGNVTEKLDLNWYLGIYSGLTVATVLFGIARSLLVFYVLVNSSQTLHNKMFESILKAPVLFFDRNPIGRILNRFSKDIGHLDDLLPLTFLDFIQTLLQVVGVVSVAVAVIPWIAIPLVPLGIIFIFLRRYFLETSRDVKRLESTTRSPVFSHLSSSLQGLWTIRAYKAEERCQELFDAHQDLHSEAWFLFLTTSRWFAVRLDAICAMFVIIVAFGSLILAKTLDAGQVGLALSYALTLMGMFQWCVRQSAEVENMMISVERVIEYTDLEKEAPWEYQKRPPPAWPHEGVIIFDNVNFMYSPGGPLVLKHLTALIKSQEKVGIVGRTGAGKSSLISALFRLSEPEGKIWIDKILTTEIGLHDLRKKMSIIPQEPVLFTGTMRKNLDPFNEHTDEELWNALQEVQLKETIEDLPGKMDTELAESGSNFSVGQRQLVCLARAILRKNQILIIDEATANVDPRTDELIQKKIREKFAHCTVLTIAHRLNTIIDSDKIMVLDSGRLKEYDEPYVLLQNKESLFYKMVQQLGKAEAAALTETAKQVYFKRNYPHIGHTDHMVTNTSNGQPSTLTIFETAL
Test: Effect of MRP4 transporter
Format: cell-based
Settings: Caco-2 cells, indomethacin 30 μM, 100 μM 6-MPNs or 6-MPCs, 2 h
Procedure, shortened: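 Caco-2 cells grown in 6-well plates to 90% confluency, preincubated 0.5 h at 37°C with 30 μM indomethacin (MRP4 inhibitor), PBS-washed ×3, then exposed 2 h to 100 μM test nanoparticles or crystals plus 30 μM indomethacin; controls without indomethacin. Cells PBS-washed and RIPA/1% PMSF-lysed; 6-MP in lysate by HPLC, total protein by BCA.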
For `COc1ccc2c(c1)c(CC(=O)O)c(C)n2C(=O)c1ccc(Cl)cc1` [indomethacin], the “effect on intracellular accumulation of 6-MP” value was “increased”.

System: not given
Test: not given
Settings: low solubility and high permeability; cited from earlier work
In the case of `Sc1ncnc2nc[nH]c12` [6-MP, 6-Mercaptopurine], the “biopharmaceutic classification system (BCS) class” value is listed as “class II”.

System: Caco-2 cells
Test: Endocytosis and intracellular trafficking mechanism with pathway inhibitors
Format: cell-based
Settings: 100 μM 6-MPNs, 0.5 h, intracellular 6-MP by HPLC
Procedure, shortened: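 Caco-2 cells in 12-well plates at 1×10^5 cells/mL, grown to 90% confluency, preincubated 0.5 h with inhibitors, PBS-washed ×3. Endocytosis inhibitors (MβCD, genistein, EIPA, Cyt D, CPZ, dynasore) co-incubated with 100 μM test nanoparticles or crystals, 37°C, 0.5 h. Trafficking inhibitors (BFA, monensin, Baf-A1, nocodazole) with 200 μM, 37°C, 2 h. Inhibitor levels as in preincubation; intracellular 6-MP by HPLC.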
In the case of `CN(C)CCCN1c2ccccc2Sc2ccc(Cl)cc21` [CPZ, chlorpromazine hydrochloride], the “effect of endocytosis inhibitor on the internalization of 6-MPNs” value (“effect of endocytosis inhibitor” below) is reported as “less influence”.
For `C=C1[C@@H](C)[C@H]2[C@H](Cc3ccccc3)NC(=O)[C@]23[C@H](OC(C)=O)/C=C/[C@@](C)(O)C(=O)[C@@H](C)C/C=C/[C@H]3[C@@H]1O` [Cyt D, cytochalasin D], the “effect of endocytosis inhibitor” value was “less influence”.
For `O=C(N/N=C/c1ccc(O)c(O)c1)c1cc2ccccc2cc1O` [Dynasore, dynasore], the “effect of endocytosis inhibitor” value was “obviously reduced”.
For `CCN(c1nc(N)c(C(=O)NC(=N)N)nc1Cl)C(C)C` [EIPA, ethyl-isopropyl-amiloride], the “effect of endocytosis inhibitor” value was “obviously reduced”.
With `O=c1c(-c2ccc(O)cc2)coc2cc(O)cc(O)c12` [Genistein, genistein] the “effect of endocytosis inhibitor” value was “less influence”.
For Methyl-beta-cyclodextrin [MβCD], the “effect of endocytosis inhibitor” value was “obviously reduced”.

Same assay, conditions: 200 μM 6-MPNs, 2 h
With `CO/C1=C\C(C)=C\[C@@H](C)[C@@H](O)[C@@H](C)C/C(C)=C/C=C/[C@H](OC)[C@@H]([C@@H](C)[C@@H](O)[C@H](C)[C@@]2(O)C[C@@H](O)[C@H](C)[C@@H](C(C)C)O2)OC1=O` [Bafilomycin A1] the “effect of intracellular transport inhibitor on the content of intracellular 6-MP” value was “significantly enhanced”.
With `C[C@H]1CCC/C=C/[C@@H]2C[C@H](O)C[C@H]2[C@H](O)/C=C/C(=O)O1` [Brefeldin A] the “effect of intracellular transport inhibitor on the content of intracellular 6-MP” value was “significantly enhanced”.
With `CC[C@@]1([C@@H]2O[C@@H]([C@H]3O[C@@](O)(CO)[C@H](C)C[C@@H]3C)C[C@@H]2C)CC[C@H]([C@]2(C)CC[C@]3(C[C@H](O)[C@@H](C)[C@@H]([C@@H](C)[C@@H](OC)[C@H](C)C(=O)O)O3)O2)O1` [Monensin] the “effect of intracellular transport inhibitor on the content of intracellular 6-MP” value was “significantly enhanced”.
In the case of `COC(=O)Nc1nc2ccc(C(=O)c3cccs3)cc2[nH]1` [Nocodazole, nocodazole], the “effect of intracellular transport inhibitor on the content of intracellular 6-MP” value is reported as “significantly enhanced”.
